The text below walks through data of ChEMBL document CHEMBL3585292, “Anti-dormant mycobacterial activity and target analysis of nybomycin produced by a marine-derived Streptomyces sp” (2015).

SMILES strings stand for the structures. ≈ marks a conversion by molar mass, not a printed value. Calls of active or inactive are those of the source. No cut-off for these calls is given here. Bounds are passed on as bounds.

Experiment [1] deals with Mycobacterium tuberculosis. Kind of experiment: Antibacterial activity against Mycobacterium tuberculosis T1413 under aerobic condition after 7 days by MTT assay. In kind it is functional. The conditions noted are these: T1413, 168 h. In a few lines:
(§1)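 MTT microdilution. Mid-log bacilli in 7H9 with 10% OADC, 0.5% glycerol, 0.05% Tween 80, seeded at 1 × 10⁴ CFU/0.1 mL (M. smegmatis) or 1 × 10⁵ CFU/0.1 mL (BCG, M. tuberculosis), then serially diluted sample added. Aerobic incubation at 37 °C; hypoxic incubation at 37 °C under N2 with 0.2% O2. MTT (0.5 mg/mL, 50 µL) added for 12 h more, OD560 read to give MIC.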
A general note: Tetrazolium assays rely on reduction of a dye to a coloured formazan, in cell work by metabolically active cells.

Experiment [2] concerns Mycolicibacterium smegmatis. As to the kind of experiment: Antibacterial activity against Mycobacterium smegmatis MC2 155 under hypoxic condition after 96 hrs by MTT assay. Format: functional. The conditions noted are these: str. MC2 155, 96 h. Summed up: as §1
Experiment [3] concerns Mycobacterium tuberculosis. Kind of experiment: Antibacterial activity against Mycobacterium tuberculosis H37Rv under aerobic condition after 7 days by MTT assay. In kind it is functional. As to conditions: 168 h. In a few lines:
as §1

Experiment [4] has as its system Mycolicibacterium smegmatis. As to the kind of experiment: Antibacterial activity against Mycobacterium smegmatis ICHO1037 harboring pMV261 with cloned 4109204 to 4110235 bp of Mycobacterium bovis BCG genome at 4 ug/ml by agar plate method. In kind it is functional, organism-based.
Experiment [5] has as its system Mycolicibacterium smegmatis. Kind of experiment: Antibacterial activity against Mycobacterium smegmatis ICHO1038 harboring pMV261 with cloned 4126836 to 4129396 bp of Mycobacterium bovis BCG genome at 4 ug/ml by agar plate method. In kind it is functional, organism-based.
Experiment [6] deals with Mycolicibacterium smegmatis. As to the kind of experiment: Antibacterial activity against Mycobacterium smegmatis ICHO1035 harboring pMV206 with cloned 696695 to 700844 bp of Mycobacterium bovis BCG genome at 2 ug/ml by agar plate method. In kind it is functional, organism-based.
Experiment [7] has as its system Mycobacterium tuberculosis. Kind of experiment: Antibacterial activity against Mycobacterium tuberculosis T1538 under aerobic condition after 7 days by MTT assay. In kind it is functional. The conditions noted are these: T1538, 168 h. Summed up:
as §1

In experiment [8] the test system is Mycolicibacterium smegmatis. Kind of experiment: Antibacterial activity against Mycobacterium smegmatis ICHO1035 harboring pMV206 with cloned 696695 to 700844 bp of Mycobacterium bovis BCG genome at 4 ug/ml by agar plate method. Format: functional, organism-based.
Experiment [9] relates to Mycolicibacterium smegmatis. As to the kind of experiment: Antibacterial activity against Mycobacterium smegmatis MC2 155 assessed as induction of morphological changes at 1 ug/ml after 48 hrs by phase contrast/scanning electron microscopic analysis. In kind it is functional, organism-based. The conditions noted are these: str. MC2 155.
Experiment [10] deals with Mycolicibacterium smegmatis. As to the kind of experiment: Antibacterial activity against Mycobacterium smegmatis ICHO1034 harboring pMV206 with cloned 685769 to 689308 bp of Mycobacterium bovis BCG genome at 4 ug/ml by agar plate method. In kind it is functional, organism-based.
The nature of experiment [11]: Inhibition of nybomycin probe (2) binding to pMV206 DNA (unknown origin) with cloned 700476 to 702854 bp of Mycobacterium bovis BCG genome overexpressed in Mycobacterium smegmatis ICHO1036 at 60 uM after 1 hr by agarose gel electrophoresis.
The test system of experiment [12] is Mycolicibacterium smegmatis. As to the kind of experiment: Antibacterial activity against Mycobacterium smegmatis MC2 155 under aerobic condition after 36 hrs by MTT assay. In kind it is functional. As to conditions: str. MC2 155, 36 h. In a few lines: as §1
The subject of experiment [13] is Mycolicibacterium smegmatis. As to the kind of experiment: Antibacterial activity against Mycobacterium smegmatis ICHO2012 harboring pYUB415 with cloned 686465 to 716464 bp of Mycobacterium bovis BCG genome at 2 ug/ml by agar plate method. Format: functional, organism-based.
Experiment [14] deals with Mycolicibacterium smegmatis. Kind of experiment: Antibacterial activity against Mycobacterium smegmatis ICHO2012 harboring pYUB415 with cloned 686465 to 716464 bp of Mycobacterium bovis BCG genome at 4 ug/ml by agar plate method. In kind it is functional, organism-based.
In experiment [15] the test system is Mycolicibacterium smegmatis. Kind of experiment: Antibacterial activity against Mycobacterium smegmatis ICHO1036 harboring pMV206 with cloned 700476 to 702854 bp of Mycobacterium bovis BCG genome at 2 ug/ml by agar plate method. In kind it is functional, organism-based.
For experiment [16], the system named is Mycolicibacterium smegmatis. Kind of experiment: Antibacterial activity against Mycobacterium smegmatis ICHO1036 harboring pMV206 with cloned 700476 to 702854 bp of Mycobacterium bovis BCG genome at 4 ug/ml by agar plate method. In kind it is functional, organism-based.
The test system of experiment [17] is Mycolicibacterium smegmatis. Kind of experiment: Antibacterial activity against Mycobacterium smegmatis ICHO1037 harboring pMV261 with cloned 4109204 to 4110235 bp of Mycobacterium bovis BCG genome at 2 ug/ml by agar plate method. In kind it is functional, organism-based.
Experiment [18] has as its system Mycolicibacterium smegmatis. As to the kind of experiment: Antibacterial activity against Mycobacterium smegmatis ICHO1034 harboring pMV206 with cloned 685769 to 689308 bp of Mycobacterium bovis BCG genome at 2 ug/ml by agar plate method. Format: functional, organism-based.
Experiment [19] can be described thus: Binding affinity to pMV206 DNA (unknown origin) with cloned 700476 to 702854 bp of Mycobacterium bovis BCG genome overexpressed in Mycobacterium smegmatis ICHO1036 at 260 pmol after 1 hr by agarose gel electrophoresis.
The nature of experiment [20]: Binding affinity to pMV206 DNA (unknown origin) with cloned 696695 to 700844 bp of Mycobacterium bovis BCG genome overexpressed in Mycobacterium smegmatis ICHO1035 at 260 pmol after 1 hr by agarose gel electrophoresis.
Experiment [21] in a line: Binding affinity to pMV206 DNA (unknown origin) at 260 pmol after 1 hr by agarose gel electrophoresis.

As usually defined, the MIC is the lowest concentration that inhibits growth of the organism. A low value points to inhibition by little substance. With `Cc1cc(=O)n2c3c(c4c(cc13)c(CO)cc(=O)n4C)OC2`, the MIC in [1] was determined as 6.3 µg/mL (≈ 21.1 µM); in experiment [2] it was 1 µg/mL (≈ 3.35 µM); in experiment [3], 4.2 µg/mL (≈ 14.1 µM); in experiment [7] it was 5.2 µg/mL (≈ 17.4 µM); in [12] it was 1 µg/mL (≈ 3.35 µM). Moreover, the outcome in experiment [4], in experiment [5], in experiment [6], in experiment [8], in [9] and in experiment [10] was Active. For the same compound, the outcome in experiment [16] and in [17] was Active. Also, the inhibition entry in experiment [11] is “Active”. Further, the result in experiment [13], in [14], in experiment [15] and in experiment [18] was inactive.
`COC(=O)CCCc1cn(CCOCCOCCOCCOCCOCCOCCOCCOCCOCCOCCNC(=O)CCCC[C@@H]2SC[C@@H]3NC(=O)N[C@@H]32)nn1`: the MIC in [2] and in [12] was more than 200 µg/mL throughout. In addition, the outcome in experiment [19] was inactive.
For `Cc1cc(=O)n2c3c(c4c(cc13)c(COC(=O)CCCc1cn(CCOCCOCCOCCOCCOCCOCCOCCOCCOCCOCCNC(=O)CCCC[C@@H]3SC[C@@H]5NC(=O)N[C@@H]53)nn1)cc(=O)n4C)OC2`, the MIC in [2] turned out to be 6.25 µg/mL (≈ 5.46 µM); in [12], 25 µg/mL (≈ 21.8 µM). In addition, the outcome in experiment [20], in experiment [19] and in [21] was Active.
In the case of `NNC(=O)c1ccncc1` [ISONIAZID], the MIC turned out to be 25 µg/mL (≈ 182 µM) in experiment [2] and 2.5 µg/mL (≈ 18.2 µM) in experiment [12]. Further, the inhibition result in experiment [11] was “inactive”.
